The M2OR odorant receptor database
Where a chain is given by its changes, count along the chain named.

What was measured:
Settings in all cases: stereoisomer not certain
OR51B5 (Homo sapiens) = biological target: T1, OR51B5 (Homo sapiens) (UniProt Q9H339)
T1 sequence (whole entry): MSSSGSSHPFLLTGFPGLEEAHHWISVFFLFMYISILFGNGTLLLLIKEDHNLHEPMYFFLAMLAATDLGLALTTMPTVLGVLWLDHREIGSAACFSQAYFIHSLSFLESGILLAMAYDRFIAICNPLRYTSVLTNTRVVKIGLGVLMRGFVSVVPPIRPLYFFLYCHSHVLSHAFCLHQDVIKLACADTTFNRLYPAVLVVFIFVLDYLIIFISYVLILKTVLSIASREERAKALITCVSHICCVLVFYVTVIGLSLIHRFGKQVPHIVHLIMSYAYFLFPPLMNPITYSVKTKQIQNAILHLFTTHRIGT
Method in brief: (§1)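 Values were gathered from published papers (main text and supplementary material), with extra details requested from the original authors when needed, and checked for typos and inconsistencies. Each receptor–molecule pair is called responsive (active) if the original authors judged the measured signal statistically different from baseline, and non-responsive (inactive) otherwise. Assay methods varied by source, often transient mammalian cell-line luciferase assays. Recorded details include cell line, G-protein, co-transfected protein and tags.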

OR4S2 (Homo sapiens) = biological target: T2, OR4S2 (Homo sapiens) (UniProt Q8NH73)
T2 sequence (whole entry): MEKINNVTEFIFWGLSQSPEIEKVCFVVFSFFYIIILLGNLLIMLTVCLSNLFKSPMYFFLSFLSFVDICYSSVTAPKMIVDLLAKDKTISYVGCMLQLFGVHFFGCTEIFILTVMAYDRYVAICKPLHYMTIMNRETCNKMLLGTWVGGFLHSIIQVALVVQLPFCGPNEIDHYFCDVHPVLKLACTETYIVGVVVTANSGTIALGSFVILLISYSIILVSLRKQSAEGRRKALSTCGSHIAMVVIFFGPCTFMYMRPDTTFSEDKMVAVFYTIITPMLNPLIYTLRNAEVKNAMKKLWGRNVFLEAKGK
Method in brief: as §1

OR4X1 (Homo sapiens) = biological target: T3, OR4X1 (Homo sapiens) (UniProt Q8NH49)
T3 sequence (whole entry): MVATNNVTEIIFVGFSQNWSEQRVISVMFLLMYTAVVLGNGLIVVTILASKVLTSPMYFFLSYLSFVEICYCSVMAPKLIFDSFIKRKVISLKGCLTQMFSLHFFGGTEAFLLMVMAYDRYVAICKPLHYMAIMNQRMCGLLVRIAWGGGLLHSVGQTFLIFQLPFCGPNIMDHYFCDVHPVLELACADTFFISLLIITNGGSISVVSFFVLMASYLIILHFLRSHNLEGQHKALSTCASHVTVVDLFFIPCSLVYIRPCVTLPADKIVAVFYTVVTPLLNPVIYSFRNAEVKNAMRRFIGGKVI
Method in brief: as §1

OR4X2 (Homo sapiens) = biological target: T4, OR4X2 (Homo sapiens) (UniProt Q8NGF9)
T4 sequence (whole entry): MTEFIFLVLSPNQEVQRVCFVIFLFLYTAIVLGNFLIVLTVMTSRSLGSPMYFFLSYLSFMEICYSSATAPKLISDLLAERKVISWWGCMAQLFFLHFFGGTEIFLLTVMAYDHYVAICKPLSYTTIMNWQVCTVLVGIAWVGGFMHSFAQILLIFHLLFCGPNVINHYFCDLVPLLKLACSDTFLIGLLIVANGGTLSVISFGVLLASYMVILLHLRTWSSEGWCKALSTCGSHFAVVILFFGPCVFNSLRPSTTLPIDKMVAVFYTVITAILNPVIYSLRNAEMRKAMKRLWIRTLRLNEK
Method in brief: as §1

OR51A2 (Homo sapiens) = biological target: T5, OR51A2 (Homo sapiens) (UniProt Q8NGJ7)
T5 sequence (whole entry): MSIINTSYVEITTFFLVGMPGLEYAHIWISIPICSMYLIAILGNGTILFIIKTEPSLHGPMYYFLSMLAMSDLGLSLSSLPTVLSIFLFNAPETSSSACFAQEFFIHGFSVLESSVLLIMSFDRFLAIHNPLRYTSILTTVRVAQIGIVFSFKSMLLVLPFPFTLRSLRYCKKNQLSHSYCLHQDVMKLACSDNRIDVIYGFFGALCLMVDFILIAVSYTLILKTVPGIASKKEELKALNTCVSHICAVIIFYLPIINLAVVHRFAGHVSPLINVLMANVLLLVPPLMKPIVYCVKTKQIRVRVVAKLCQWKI
Method in brief: as §1

OR51A4 (Homo sapiens) = biological target: T6, OR51A4 (Homo sapiens) (UniProt Q8NGJ6)
T6 sequence (whole entry): T5 sequence (whole entry) with G59E, T94I, S97N, S167N, P227L, E235Q, G267R, M288T, K289N, W311R
Method in brief: as §1

OR51A7 (Homo sapiens) = biological target: T7, OR51A7 (Homo sapiens) (UniProt Q8NH64)
T7 sequence (whole entry): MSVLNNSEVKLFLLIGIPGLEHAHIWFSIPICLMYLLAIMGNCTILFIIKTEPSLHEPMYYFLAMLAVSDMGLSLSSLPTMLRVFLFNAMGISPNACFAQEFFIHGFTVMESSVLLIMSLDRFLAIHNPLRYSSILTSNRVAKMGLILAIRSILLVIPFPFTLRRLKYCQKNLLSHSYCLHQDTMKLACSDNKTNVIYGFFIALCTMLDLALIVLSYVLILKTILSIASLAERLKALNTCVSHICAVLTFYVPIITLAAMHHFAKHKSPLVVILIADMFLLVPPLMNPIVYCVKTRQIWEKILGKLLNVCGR
Method in brief: as §1

OR51B2 (Homo sapiens) = biological target: T8, OR51B2 (Homo sapiens) (UniProt Q9Y5P1)
T8 sequence (whole entry): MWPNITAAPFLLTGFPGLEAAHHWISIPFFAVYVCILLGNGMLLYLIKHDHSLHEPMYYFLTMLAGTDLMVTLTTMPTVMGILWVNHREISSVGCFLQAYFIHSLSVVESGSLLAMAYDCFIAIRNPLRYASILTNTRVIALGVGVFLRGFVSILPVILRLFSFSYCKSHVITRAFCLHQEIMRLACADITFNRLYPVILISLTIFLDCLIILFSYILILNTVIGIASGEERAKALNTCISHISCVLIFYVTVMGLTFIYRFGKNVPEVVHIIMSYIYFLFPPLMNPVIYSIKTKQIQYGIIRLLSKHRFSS
Method in brief: as §1

OR51B4 (Homo sapiens) = biological target: T9, OR51B4 (Homo sapiens) (UniProt Q9Y5P0)
T9 sequence (whole entry): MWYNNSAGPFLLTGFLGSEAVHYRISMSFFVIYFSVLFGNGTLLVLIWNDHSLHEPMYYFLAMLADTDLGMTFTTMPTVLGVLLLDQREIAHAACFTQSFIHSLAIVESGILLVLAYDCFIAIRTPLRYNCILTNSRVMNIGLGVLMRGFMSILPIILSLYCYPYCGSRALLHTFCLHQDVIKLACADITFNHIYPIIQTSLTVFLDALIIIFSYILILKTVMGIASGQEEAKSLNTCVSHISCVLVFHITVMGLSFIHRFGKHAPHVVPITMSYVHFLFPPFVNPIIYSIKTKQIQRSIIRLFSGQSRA
Method in brief: as §1

OR51B6 (Homo sapiens) = biological target: T10, OR51B6 (Homo sapiens) (UniProt Q9H340)
T10 sequence (whole entry): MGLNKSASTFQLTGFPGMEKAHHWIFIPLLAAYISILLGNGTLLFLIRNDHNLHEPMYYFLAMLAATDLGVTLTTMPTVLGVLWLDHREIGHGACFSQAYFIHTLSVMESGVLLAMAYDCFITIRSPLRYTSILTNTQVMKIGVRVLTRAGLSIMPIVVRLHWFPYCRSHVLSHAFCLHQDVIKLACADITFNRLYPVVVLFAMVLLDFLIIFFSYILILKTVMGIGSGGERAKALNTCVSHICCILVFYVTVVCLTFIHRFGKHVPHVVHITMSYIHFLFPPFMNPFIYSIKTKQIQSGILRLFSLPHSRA
Method in brief: as §1

OR51D1 (Homo sapiens) = biological target: T11, OR51D1 (Homo sapiens) (UniProt Q8NGF3)
T11 sequence (whole entry): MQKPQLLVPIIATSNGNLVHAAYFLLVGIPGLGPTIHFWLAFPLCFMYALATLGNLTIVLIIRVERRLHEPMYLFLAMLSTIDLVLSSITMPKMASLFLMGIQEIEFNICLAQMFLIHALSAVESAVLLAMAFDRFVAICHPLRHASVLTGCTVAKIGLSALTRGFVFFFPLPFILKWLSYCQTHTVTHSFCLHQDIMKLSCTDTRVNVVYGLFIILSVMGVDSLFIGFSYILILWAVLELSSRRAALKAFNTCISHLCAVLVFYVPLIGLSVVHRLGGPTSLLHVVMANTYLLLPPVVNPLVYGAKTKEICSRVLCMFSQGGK
Method in brief: as §1

OR51E1 (Homo sapiens) = biological target: T12, OR51E1 (Homo sapiens) (UniProt Q8TCB6)
T12 sequence (whole entry): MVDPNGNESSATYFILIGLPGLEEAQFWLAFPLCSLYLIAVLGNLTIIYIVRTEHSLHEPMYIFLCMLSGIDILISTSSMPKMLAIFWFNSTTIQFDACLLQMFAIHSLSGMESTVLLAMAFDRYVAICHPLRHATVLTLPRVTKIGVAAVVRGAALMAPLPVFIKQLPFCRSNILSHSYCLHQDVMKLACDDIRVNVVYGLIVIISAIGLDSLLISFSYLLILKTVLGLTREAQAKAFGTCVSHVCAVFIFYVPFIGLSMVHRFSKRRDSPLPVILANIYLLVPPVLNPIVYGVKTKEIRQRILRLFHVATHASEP
Method in brief: as §1

OR51E2 (Homo sapiens) = biological target: T13, OR51E2 (Homo sapiens) (UniProt Q9H255)
T13 sequence (whole entry): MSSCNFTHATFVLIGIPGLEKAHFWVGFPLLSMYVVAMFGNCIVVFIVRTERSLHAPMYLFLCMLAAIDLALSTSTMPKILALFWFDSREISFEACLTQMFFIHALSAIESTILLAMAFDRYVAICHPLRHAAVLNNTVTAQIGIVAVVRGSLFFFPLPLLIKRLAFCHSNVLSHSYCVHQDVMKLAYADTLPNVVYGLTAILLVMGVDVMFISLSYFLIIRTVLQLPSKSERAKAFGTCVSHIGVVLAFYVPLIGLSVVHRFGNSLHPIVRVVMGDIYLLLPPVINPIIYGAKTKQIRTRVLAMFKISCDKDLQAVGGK
Method in brief: as §1

OR51F1 (Homo sapiens) = biological target: T14, OR51F1 (Homo sapiens) (UniProt A6NGY5)
T14 sequence (whole entry): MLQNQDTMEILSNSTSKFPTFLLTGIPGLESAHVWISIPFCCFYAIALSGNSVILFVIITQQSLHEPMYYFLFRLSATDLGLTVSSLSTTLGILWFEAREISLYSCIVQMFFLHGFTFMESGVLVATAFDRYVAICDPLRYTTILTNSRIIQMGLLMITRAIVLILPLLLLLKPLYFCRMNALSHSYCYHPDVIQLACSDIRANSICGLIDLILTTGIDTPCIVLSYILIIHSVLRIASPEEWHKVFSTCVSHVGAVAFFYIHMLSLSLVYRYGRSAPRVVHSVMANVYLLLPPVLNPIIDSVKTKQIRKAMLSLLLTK
Method in brief: as §1

OR51F2 (Homo sapiens) = biological target: T15, OR51F2 (Homo sapiens) (UniProt Q8NH61)
T15 sequence (whole entry): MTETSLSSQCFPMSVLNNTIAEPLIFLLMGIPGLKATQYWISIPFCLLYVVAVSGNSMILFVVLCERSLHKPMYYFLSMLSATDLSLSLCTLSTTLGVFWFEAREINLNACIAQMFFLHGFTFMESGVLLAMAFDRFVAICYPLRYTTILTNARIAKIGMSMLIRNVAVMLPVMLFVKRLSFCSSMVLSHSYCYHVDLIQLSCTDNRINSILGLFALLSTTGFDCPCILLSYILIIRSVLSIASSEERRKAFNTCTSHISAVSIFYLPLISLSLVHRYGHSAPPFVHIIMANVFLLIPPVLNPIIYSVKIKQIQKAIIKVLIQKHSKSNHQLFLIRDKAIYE
Method in brief: as §1

OR51G1 (Homo sapiens) = biological target: T16, OR51G1 (Homo sapiens) (UniProt Q8NGK1)
T16 sequence (whole entry): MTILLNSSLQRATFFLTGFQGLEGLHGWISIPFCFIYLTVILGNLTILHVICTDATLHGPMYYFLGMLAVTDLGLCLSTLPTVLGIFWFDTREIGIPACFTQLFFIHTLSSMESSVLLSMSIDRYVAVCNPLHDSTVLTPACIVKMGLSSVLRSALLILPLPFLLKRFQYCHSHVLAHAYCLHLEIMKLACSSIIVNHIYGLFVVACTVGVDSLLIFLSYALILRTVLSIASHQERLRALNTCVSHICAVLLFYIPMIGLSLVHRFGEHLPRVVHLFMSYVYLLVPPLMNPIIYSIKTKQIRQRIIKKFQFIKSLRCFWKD
Method in brief: as §1

OR51G2 (Homo sapiens) = biological target: T17, OR51G2 (Homo sapiens) (UniProt Q8NGK0)
T17 sequence (whole entry): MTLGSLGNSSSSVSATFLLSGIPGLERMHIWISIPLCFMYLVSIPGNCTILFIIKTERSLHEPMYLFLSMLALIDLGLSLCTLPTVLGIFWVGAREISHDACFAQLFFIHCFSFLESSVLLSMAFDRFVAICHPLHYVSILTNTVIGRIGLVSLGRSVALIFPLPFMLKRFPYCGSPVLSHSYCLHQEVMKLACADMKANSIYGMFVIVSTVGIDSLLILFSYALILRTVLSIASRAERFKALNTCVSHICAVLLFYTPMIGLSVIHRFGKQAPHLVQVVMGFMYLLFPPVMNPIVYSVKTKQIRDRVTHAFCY
Method in brief: as §1

OR51I1 (Homo sapiens) = biological target: T18, OR51I1 (Homo sapiens) (UniProt Q9H343)
T18 sequence (whole entry): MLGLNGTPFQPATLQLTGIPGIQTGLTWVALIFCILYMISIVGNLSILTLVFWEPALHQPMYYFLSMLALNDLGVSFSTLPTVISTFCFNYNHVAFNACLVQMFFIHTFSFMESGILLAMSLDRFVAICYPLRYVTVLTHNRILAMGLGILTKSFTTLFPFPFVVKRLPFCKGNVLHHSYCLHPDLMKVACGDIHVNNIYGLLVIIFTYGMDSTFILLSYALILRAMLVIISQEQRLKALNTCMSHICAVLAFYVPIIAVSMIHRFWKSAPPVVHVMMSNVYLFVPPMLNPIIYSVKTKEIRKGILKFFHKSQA
Method in brief: as §1

Measured: odorant receptor agonist call

C=C(C)C1CC=C(C)CC1 (centres undefined)
inactive: OR51B5 (Homo sapiens)

CCCCCCC=CCCC=O
inactive: all assays above
